Measurements pooled from the literature.
HDAC6: Protein deacetylase HDAC6 (HDAC6, Homo sapiens, UniProt Q9UBN7)
TNK1: Non-receptor tyrosine-protein kinase TNK1 (TNK1, Homo sapiens, UniProt Q13470)

For `Cc1c(OS(=O)(=O)Oc2ccc(-n3ccnc3)cc2)cccc1C(=O)NO`, the inhibition was 46% (HDAC6; enzyme activity, inhibitor, fluorescence; 10 µM).
With `C=CC(=O)N1C[C@@H](n2nc(C#Cc3c(F)cc4c(ncn4C4CC4)c3F)c(C(N)=O)c2NC)C[C@@H]1COC` the inhibition was 89.5% (TNK1; enzyme activity, inhibitor, mobility shift; 1 µM).
With `CNc1ncc2c(/C=C/C(=O)N3CCC(OC)CC3)nn(Cc3cccc(C(F)(F)F)c3)c2n1` the remaining activity was 105% (Dual specificity protein kinase TTK (TTK, Homo sapiens, UniProt P33981); enzyme activity, inhibitor, radiometric; 1 µM).
`Cc1c(OS(=O)(=O)Oc2ccc(Oc3ccccc3)cc2)cccc1C(=O)NO` has an inhibition of 27% (HDAC6; enzyme activity, inhibitor, fluorescence; 10 µM).
The remaining binding of `Cc1cc(NC(=O)c2cccc(NC(=O)/C=C/CN(C)C)c2)ccc1Nc1nccc(-c2cccnc2)n1` is reported as 57% (TNK1; binding, competition with immobilised ligand; 1 µM).
The remaining binding of `C=CC(=O)N1CCC(COCC(=O)N2CCN(c3nc(-c4cnc(N)nc4C(F)F)nc(N4CCOC[C@@H]4C)n3)CC2)CC1` is reported as 100% (Serine/threonine-protein kinase MAK (MAK, Homo sapiens, UniProt P20794); binding, competition with immobilised ligand; 1 µM).
The inhibition of `Cc1cc(OS(=O)(=O)Oc2cccc(C(C)C)c2)cc(C(=O)NO)c1` is reported as 58% (HDAC6; enzyme activity, inhibitor, fluorescence; 10 µM).
With `Cc1cc([C@@H](C)Nc2ccccc2C(=O)O)c2nc(N3CCC(F)(F)CC3)c(C#N)c(=O)n2c1` the remaining binding was 100% (Serine/threonine-protein kinase PAK 2 (PAK2, Homo sapiens, UniProt Q13177); binding, competition with immobilised ligand; 1 µM).
`Cc1cc(OS(=O)(=O)Oc2ccc(C(C)(C)C)cc2)cc(C(=O)NO)c1` has an inhibition of 36% (HDAC6; enzyme activity, inhibitor, fluorescence; 10 µM).
With `COc1cc(-c2cncc3c2CN(C)Cc2cc(N4CCNCC4)ccc2-3)cc(OC)c1OC` the remaining activity was 101% (Death-associated protein kinase 1 (DAPK1, Homo sapiens, UniProt P53355); enzyme activity, inhibitor; 1 µM).
For `Cc1ncsc1-c1ccc(CNC(=O)[C@@H]2C[C@@H](O)CN2C(=O)[C@@H](NC(=O)CCCCCCCCNC(=O)CN2CCN(C(=O)c3ccc(Nc4nc(C5CC5)cn5c(-c6cn[nH]c6)cnc45)c(F)c3)CC2)C(C)(C)C)cc1`, the inhibition was greater than 65% (TNK1; cell-free assay, competition with immobilised ligand; 1 µM).
The inhibition of `CCc1nn(C)c2nc(-c3ccc(C(=O)O)cc3)nc(NCc3ccc(F)cc3)c12` is reported as 42.1% (3',5'-cyclic-AMP phosphodiesterase 4D (PDE4D, Homo sapiens, UniProt Q08499); enzyme activity, inhibitor, radiometric; 10 µM).
